Laboratory results from PubChem BioAssay.
Active and inactive are the calls of the source.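 How the source made its calls, unless noted: active means viability at or below 10% of carrier control in both of two separate runs; inconclusive means viability at or below 10% in only one of the two runs; inactive means the rest.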

Key:
[1] = reducers of endogenous Her2 protein level, primary screen, SKBR3 breast tumor cells, AlphaScreen, ATP viability (AID 461;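 active means Her2 level under about 52% in both replicate screens, with viability over 70% of control, limit read from the data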;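 on Her2 level: lower value means less Her2 protein in the cells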;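 on viability: percent of carrier control wells set as 100% viability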); details: 18-24 h, measured here: SKBR3 viability, ATP luminescence, at 10 µM
[2] = target: Receptor tyrosine-protein kinase erbB-2 (Homo sapiens) (UniProt P04626); assay: as above; details: 18-24 h, at 10 µM, stronger effect = lower value
Chain of Receptor tyrosine-protein kinase erbB-2 (Homo sapiens) (P04626 whole entry, looked up): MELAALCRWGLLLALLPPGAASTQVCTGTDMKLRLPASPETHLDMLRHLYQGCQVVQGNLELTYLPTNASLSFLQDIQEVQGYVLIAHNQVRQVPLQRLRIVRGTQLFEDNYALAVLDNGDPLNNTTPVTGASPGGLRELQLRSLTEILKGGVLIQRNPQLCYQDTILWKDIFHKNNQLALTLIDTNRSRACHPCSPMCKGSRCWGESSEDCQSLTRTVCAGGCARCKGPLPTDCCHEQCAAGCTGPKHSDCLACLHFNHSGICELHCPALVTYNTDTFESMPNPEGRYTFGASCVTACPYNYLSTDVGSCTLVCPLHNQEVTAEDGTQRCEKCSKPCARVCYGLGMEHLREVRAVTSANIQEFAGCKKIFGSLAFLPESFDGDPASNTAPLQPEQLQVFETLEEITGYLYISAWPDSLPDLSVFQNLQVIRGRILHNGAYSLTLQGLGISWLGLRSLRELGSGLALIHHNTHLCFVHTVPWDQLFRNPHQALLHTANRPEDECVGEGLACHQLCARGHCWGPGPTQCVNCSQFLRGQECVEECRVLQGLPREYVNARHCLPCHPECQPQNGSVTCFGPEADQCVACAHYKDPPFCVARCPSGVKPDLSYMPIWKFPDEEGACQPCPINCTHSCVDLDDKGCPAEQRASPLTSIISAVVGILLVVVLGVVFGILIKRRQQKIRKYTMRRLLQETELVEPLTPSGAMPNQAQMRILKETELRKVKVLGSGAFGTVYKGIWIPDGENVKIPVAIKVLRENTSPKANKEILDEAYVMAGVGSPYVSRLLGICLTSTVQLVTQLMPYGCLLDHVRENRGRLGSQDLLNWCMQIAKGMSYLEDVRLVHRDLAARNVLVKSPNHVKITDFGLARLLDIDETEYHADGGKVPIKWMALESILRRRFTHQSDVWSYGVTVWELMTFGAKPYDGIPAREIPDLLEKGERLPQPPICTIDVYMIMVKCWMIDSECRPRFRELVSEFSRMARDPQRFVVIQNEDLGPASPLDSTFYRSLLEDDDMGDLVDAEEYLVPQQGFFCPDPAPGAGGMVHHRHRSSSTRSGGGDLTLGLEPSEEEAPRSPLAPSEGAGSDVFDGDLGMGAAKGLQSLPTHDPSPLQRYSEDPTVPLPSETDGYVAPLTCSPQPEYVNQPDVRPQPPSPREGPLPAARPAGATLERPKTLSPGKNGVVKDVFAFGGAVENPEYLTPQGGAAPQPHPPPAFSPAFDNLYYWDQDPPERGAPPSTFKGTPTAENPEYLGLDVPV

[3] = SK-BR-3 cell growth inhibitors, pilot screen, 24 h, human (AID 572); details: SK-BR-3 viability, CellTiter-Glo luminescence, at 10 µM, stronger effect = lower value;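 further: compound exposure lasted between 18 and 24 h rather than exactly 24 h; 100% = carrier-treated control wells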
[4] = HUVEC growth inhibition – cell-based, human, primary screen (AID 575;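 active means viability at or below 30% in both replicate assays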;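 further: 100% = median of untreated cell wells with 0.1% DMSO on each plate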); details: HUVEC proliferation, CellTiter-Glo luminescence, 72 h; at 10 µM; stronger effect = lower value
Procedure, shortened: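 Test system – primary HUVEC, no more than 12 passages · Dosing – one dose, 10 µM final, 0.1% DMSO · Times – 72 h treatment at 37 °C · Measured by – ATP-based CellTiter-Glo luminescent read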

[5] = growth inhibitors of H69AR lung tumor, primary screen, human, duplicate replicates (AID 580;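 active means viability at or under a set limit in both replicates, limit being median viability minus 3 SD, cut at about 48% in these data, passing the limit was not always enough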;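 further: 100% = mean luminescence of untreated wells and 0% = no signal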); details: H69AR lung tumor cells viability, ATP luminescence, 72 h; at 10 µM; stronger effect = lower value
[6] = reversal of MRP1-mediated doxorubicin resistance, pilot screen, H69AR cells, doxorubicin co-treatment (AID 601;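 active means viability loss from added drug above about 55%, and viability with drug at most 40%, in both replicates, limit read from the data, passing the limit was not always enough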); details: CellTiter-Glo, 72 h, at 10 µM; for differential viability (reversal): stronger effect = higher value
[7] = 384-well plate pilot, post-Golgi transport modulator project, inhibition of yeast transport mutant growth (AID 636; in the data active means inhibition above about 31%); details: absorbance 615 nm, about 18 h, stronger effect = higher value
[8] = growth suppression of yeast trafficking mutant, preliminary HTS, modulators of trafficking downstream of Golgi apparatus project, 1536-format plate, OD 615 nm (AID 637; in the data active means inhibition above about 30%); details: yeast transport mutant growth, absorbance 615 nm, 18 h; stronger effect = higher value
[9] = H69AR cells + 2 uM doxorubicin, measured here: viability with 2 uM doxorubicin, stronger effect = lower value
[10] = H69AR cells, compound alone cytotoxicity

Compound	viability [1]	Her2 level [2]	viability [3]	viability [4]	viability [5]	differential viability (reversal) ([6]; H69AR cells + 2 uM doxorubicin)	viability [6, 9]	viability [6, 10]	inhibition [7]	inhibition [8]
Cc1[nH]c(=O)[nH]c(=O)c1S(=O)(=O)N1CCN(c2cccc(Cl)c2)CC1	88%	112% (inactive)	88% (inactive)	82.6% (inactive)	93.2% (inactive)	1.64% (inactive)	91.6%	93.2%	3.95% (inactive)	-9.35% (inactive)
CCc1[nH]nc2c1C(c1ccncc1)C(C#N)=C(N)O2 (stereo not given)	108%	112% (inactive)	108% (inactive)	106% (inactive)	95.9% (inactive)	-3.88% (inactive)	99.8%	95.9%	-4.46% (inactive)	-4.92% (inactive)
O=c1[nH]c2sc3c(c2c2nncn12)CCCC3	136%	114% (inactive)	136% (inactive)	76.4% (inactive)	100% (inactive)	7.53% (inactive)	92.7%	100%	-6.16% (inactive)	2.54% (inactive)
CN1CCCN(CC(O)COCc2cccs2)CC1 (stereo not given)	89.5%	84% (inactive)	89.5% (inactive)	87.3% (inactive)	111% (inactive)	14.2% (inactive)	96.6%	111%	-5.54% (inactive)	-1.8% (inactive)
CCOC(=O)c1c(NC(=O)c2cccs2)sc(C)c1C	77%	83.5% (inactive)	77% (inactive)	67.8% (inactive)	86.2% (inactive)	2.64% (inactive)	83.6%	86.2%	-5.33% (inactive)	-0.16% (inactive)
CCCOc1ccc(OCCSc2ncccn2)cc1	97%	91% (inactive)	97% (inactive)	99.6% (inactive)	102% (inactive)	18.8% (inactive)	83.1%	102%	-6.67% (inactive)	-0.79% (inactive)
COc1ccc(C(CC(=O)O)NC(=O)c2ccccc2)cc1OC (stereo not given)	110%	101% (inactive)	110% (inactive)	94.6% (inactive)	83.6% (inactive)	-6.46% (inactive)	90.1%	83.6%	0.78% (inactive)	-6.33% (inactive)
CC(NC(=O)Nc1nccs1)(C(F)(F)F)C(F)(F)F	102%	83.5% (inactive)	102% (inactive)	103% (inactive)	99.7% (inactive)	3.42% (inactive)	96.2%	99.7%	-7.26% (inactive)	-6.51% (inactive)
C=CCSc1ncccc1C(=O)O	89.5%	104% (inactive)	89.5% (inactive)	98.4% (inactive)	97.1% (inactive)	8.72% (inactive)	88.3%	97.1%	-1.32% (inactive)	-7.42% (inactive)
Cc1occc1-c1nnc(SCC(=O)N2CCc3ccccc32)o1	98.5%	82.5% (inactive)	98.5% (inactive)	85.8% (inactive)	3.12% (active)	0.62% (inactive)	2.5%	3.12%	-3.01% (inactive)	-3.02% (inactive)
c1ccc(CCNc2ccc3nncn3n2)cc1	82%	89.5% (inactive)	82% (inactive)	95.6% (inactive)	86.5% (inactive)	3.48% (inactive)	83%	86.5%	-2.53% (inactive)	0.98% (inactive)
O=C1CCCC2=C1C1(CCCC1)N=C(Nc1nc3ccccc3s1)N2	99.5%	80% (inactive)	99.5% (inactive)	62.8% (inactive)	79.5% (inactive)	11.3% (inactive)	68.2%	79.5%	-4.21% (inactive)	-2.33% (inactive)
O=S(=O)(NCC1CCCO1)c1cccc(C(F)(F)F)c1 (stereo not given)	97%	93.5% (inactive)	97% (inactive)	95.1% (inactive)	95.1% (inactive)	6.7% (inactive)	88.4%	95.1%	-0.66% (inactive)	-5.64% (inactive)
C[C@H](NC(=O)Nc1ccccc1F)C(=O)O	100%	96% (inactive)	100% (inactive)	101% (inactive)	100% (inactive)	-14.3% (inactive)	115%	100%	-3.42% (inactive)	4.43% (inactive)
COCCCN1C(=O)C(O)=C(C(=O)c2ccco2)C1c1ccc(Br)cc1 (stereo not given)	102%	89.5% (inactive)	102% (inactive)	99.5% (inactive)	97.6% (inactive)	10.2% (inactive)	87.4%	97.6%	-6.13% (inactive)	0.81% (inactive)
O=S(=O)(Cc1ccccc1)N1CCCCCC1	93%	83.5% (inactive)	93% (inactive)	96.1% (inactive)	101% (inactive)	2.14% (inactive)	98.8%	101%	-5.81% (inactive)	2.3% (inactive)

Compound	viability [1]	Her2 level [2]	viability [3]	viability [4]	viability [5]	differential viability (reversal) ([6]; H69AR cells + 2 uM doxorubicin)	viability [6, 9]	viability [6, 10]	inhibition [7]	inhibition [8]
COc1cc(OC)cc(-n2nnnc2SCC(=O)N2CCCC2)c1	87%	79% (inactive)	87% (inactive)	94.9% (inactive)	87.4% (inactive)	-4.62% (inactive)	92%	87.4%	-2.11% (inactive)	0.36% (inactive)
O=C(c1cc2n(n1)C(C(F)(F)F)CC(c1ccc(Cl)cc1)N2)N1CCCC1 (stereo not given)	86.5%	68% (inactive)	86.5% (inactive)	82.1% (inactive)	90.9% (inactive)	-0.385% (inactive)	91.3%	90.9%	-6.84% (inactive)	3.17% (inactive)
COc1ccc2c(=O)c3c(=O)n(Cc4ccco4)c(C(C)C)nc3oc2c1	96%	93% (inactive)	96% (inactive)	101% (inactive)	99.4% (inactive)	9.28% (inactive)	90.1%	99.4%	-3.73% (inactive)	-9.52% (inactive)
C=CCOc1nc2c(c(=O)n(C)c(=O)n2C)n1C	96.5%	100% (inactive)	96.5% (inactive)	90.9% (inactive)	94.4% (inactive)	12.4% (inactive)	82%	94.4%	-3.25% (inactive)	1.33% (inactive)
Cc1cccc(Nc2nc(N)nc(CN3CCC(C(N)=O)CC3)n2)c1C	89%	89% (inactive)	89% (inactive)	105% (inactive)	98.1% (inactive)	12.8% (inactive)	85.2%	98.1%	-5.58% (inactive)	-3.49% (inactive)
CCCCCc1c(O)c2ccccc2[nH]c1=O	108%	91.5% (inactive)	108% (inactive)	124% (inactive)	98.1% (inactive)	3.62% (inactive)	94.5%	98.1%	-1.71% (inactive)	2.46% (inactive)
CCC(C)NC(=O)C1(C)CCC(=O)N1Cc1ccccc1OC (stereo not given)	100%	95% (inactive)	100% (inactive)	99.8% (inactive)	95.3% (inactive)	0.27% (inactive)	95%	95.3%	-5.07% (inactive)	1.31% (inactive)
CCOc1ccc(OCc2cccc(C(=O)O)c2)cc1	108%	106% (inactive)	108% (inactive)	77.6% (inactive)	89.6% (inactive)	10.5% (inactive)	79.1%	89.6%	-1.6% (inactive)	-3.87% (inactive)
Cc1cc(NS(=O)(=O)c2ccccc2)n(-c2ccccc2)n1	106%	95.5% (inactive)	106% (inactive)	85.2% (inactive)	96.2% (inactive)	-2.34% (inactive)	98.6%	96.2%	-4.13% (inactive)	2.1% (inactive)
COc1ccc(S(=O)(=O)N(C)c2ccc(C(=O)N3CCOCC3)cc2)cc1	79.5%	89.5% (inactive)	79.5% (inactive)	94.4% (inactive)	95.2% (inactive)	3.61% (inactive)	91.5%	95.2%	-0.92% (inactive)	1.8% (inactive)
CCOC(=O)N1CCC2(O)CCCCC2C1c1ccc(F)cc1 (stereo not given)	102%	125% (inactive)	102% (inactive)	91.3% (inactive)	96.8% (inactive)	8.28% (inactive)	88.5%	96.8%	-3.33% (inactive)	30.8% (active)
CCOC(=O)c1[nH]c(C)c(C(=O)NCC2CCCO2)c1C (stereo not given)	99%	92% (inactive)	99% (inactive)	108% (inactive)	101% (inactive)	9.65% (inactive)	91.3%	101%	-2.47% (inactive)	-0.32% (inactive)
COc1ccccc1NC(=O)NC1(C(=O)N2CCC(O)CC2)CCCCC1	103%	97% (inactive)	103% (inactive)	99.2% (inactive)	114% (inactive)	4.86% (inactive)	109%	114%	-3.9% (inactive)	-4.13% (inactive)
Cc1nnc(C)n1/N=C/c1cccc(Oc2ccccc2)c1	100%	78.5% (inactive)	100% (inactive)	98% (inactive)	87.4% (inactive)	4.77% (inactive)	82.6%	87.4%	-1.97% (inactive)	0.16% (inactive)
Cc1nc2ccc(CCO)cc2s1	97.5%	95.5% (inactive)	97.5% (inactive)	102% (inactive)	93.9% (inactive)	-0.945% (inactive)	94.8%	93.9%	-5.89% (inactive)	0.79% (inactive)
CCCS(=O)(=O)Nc1c(C(=O)O)[nH]c2ccccc12	94.5%	93% (inactive)	94.5% (inactive)	83.9% (inactive)	94.5% (inactive)	-11.1% (inactive)	106%	94.5%	-5.13% (inactive)	-12.8% (inactive)
